Calls of active or inactive are those of the source. No cut-off for these calls is given here.
Tests used:
[1] = tested on: Brucella pseudogrignonensis; assay: Antibacterial activity against Ochrobactrum pseudogrignonense 4-4DEP at 30 ug/disk after 24 to 48 hrs by disk diffusion method; type: functional; conditions: for zone of inhibition at 30 µg/disc: read-out: DIZ
Outline: (§1)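 Marine bacterial isolate from a heavily fouled surface, identified by 16S rRNA gene sequence. Agar disk diffusion: sterilised 5.2 mm paper disks loaded with 30 µg pure compound in CH2Cl2 and dried 3 h at room temperature. Plates were seeded with 100 µL of overnight culture (10^6 cfu/mL) and incubated 24 and 48 h at 26 °C. Read-out was inhibition zone diameter, run in triplicate.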

[2] = tested on: Brucella pseudogrignonensis; assay: Antibacterial activity against Ochrobactrum pseudogrignonense 21-6PIN at 30 ug/disk after 24 to 48 hrs by disk diffusion method; type: functional; conditions: for zone of inhibition at 30 µg/disc: read-out: DIZ; outline: as §1
[3] = tested on: Alteromonas sp.; assay: Antibacterial activity against Alteromonas sp. 11-6DEP at 30 ug/disk after 24 to 48 hrs by disk diffusion method; type: functional; conditions: for zone of inhibition at 30 µg/disc: read-out: DIZ
Outline: (§2)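 Disk diffusion on agar plates against marine bacterial isolates from a heavily fouled surface, identified by 16S rRNA sequencing. 5.2 mm sterilized paper disks loaded with 30 µg compound in CH2Cl2, dried 3 h at room temperature, then placed on plates spread with 100 µL overnight culture (10^6 cfu/mL). Inhibition zone diameter read after 24 and 48 h at 26 °C. Cu2O 600 µg/disk positive control, CH2Cl2 solvent control, triplicate.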

[4] = tested on: Oceanobacillus iheyensis; assay: Antibacterial activity against Oceanobacillus iheyensis 31-C at 30 ug/disk after 24 to 48 hrs by disk diffusion method; type: functional; conditions: for zone of inhibition at 30 µg/disc: read-out: DIZ; outline: as §2
[5] = tested on: Bacillus sp.; assay: Antibacterial activity against Bacillus sp. 10-6DEP at 30 ug/disk after 24 to 48 hrs by disk diffusion method; type: functional; conditions: Bacillus sp. (in: firmicutes), read-out: DIZ; outline: as §2
[6] = tested on: Kocuria sp. 10-4DEP; assay: Antibacterial activity against Kocuria sp. 10-4DEP at 30 ug/disk after 24 to 48 hrs by disk diffusion method; type: functional; conditions: for zone of inhibition at 30 µg/disc: read-out: DIZ; outline: as §2
[7] = tested on: Brucella pseudogrignonensis; assay: Antibacterial activity against Ochrobactrum pseudogrignonense 21-6PIN after 24 to 48 hrs by disk diffusion method; type: functional
Outline: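 MIC by agar disk diffusion per NCCLS against the marine isolate 21-6PIN. Loadings per disk were 30, 16, 8, 4, 2, 1 and 0.5 µg, delivered in MeOH, with methanol alone as negative control. Run in triplicate.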

[8] = tested on: Escherichia coli; assay: Antiquorum sensing activity against Escherichia coli pS401 assessed as inhibition of Pseudomonas putida IsoF derived acyl-homoserinelactone-induced bioluminescence upto 200 ug after overnight incubation
Outline: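 Biosensor agar overlay. E. coli pS401 and P. putida IsoF grown in LB broth. 15 mL of each culture mixed into LB soft agar (0.8%) and poured over prewarmed LB agar plates. Paper disks received 10 or 20 µL of a 10 mg/mL compound solution. Plates incubated overnight at 37 °C and luminescence imaged. QS inhibition was scored where light was lost but growth around the disk was unaffected.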

[9] = tested on: Bacillus sp.; assay: Antibacterial activity against Bacillus sp. 10-6DEP after 24 to 48 hrs by disk diffusion method; type: functional
Outline: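 MIC by agar disk diffusion (NCCLS) against Bacillus sp. 10-6DEP. Disks loaded with 30, 16, 8, 4, 2, 1 and 0.5 µg delivered in MeOH. Methanol alone as negative control. Triplicate.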

[10] = tested on: Brucella pseudogrignonensis; assay: Antibacterial activity against Ochrobactrum pseudogrignonense 4-4DEP after 24 to 48 hrs by disk diffusion method; type: functional

Row | SMILES | zone of inhibition at 30 µg/disc [1] [mm] | zone of inhibition at 30 µg/disc [2] [mm] | diameter of the inhibition zone (DIZ) [3] | zone of inhibition at 30 µg/disc [4] [mm] | zone of inhibition at 30 µg/disc [5] [mm] | zone of inhibition at 30 µg/disc [6] [mm] | MIC [7] [µg] | Activity [8] | MIC [9] [µg] | diameter of the inhibition zone (DIZ) [1] | zone of inhibition at 30 µg/disc [3] [mm] | diameter of the inhibition zone (DIZ) [4] | diameter of the inhibition zone (DIZ) [6] | MIC [10] [µg] | diameter of the inhibition zone (DIZ) [2]
1 | C=C1CC/C=C(\C)CC[C@H](C(=C)C)[C@@H](OC(C)=O)/C=C(/COC(C)=O)CC[C@H]1O | 6 | 6 | inactive | 6 | 8 | 6 | >30 | Active | >30 |  |  |  |  |  | 
2 | C=C(C)[C@@H]1C/C=C(/CO)CC[C@H]2O[C@]2(C)CC/C=C(\C)CC1 [KNIGHTOL] |  | 6 |  | 6 | ≥ 10 | ≥ 10 | 8 | Active | 2 | inactive | 6 |  |  |  | 
3 | C=C(C)[C@H]1CC/C(C)=C/CC[C@@]2(C)O[C@@H]2CC/C(COC(C)=O)=C\[C@@H]1O [ASPERDIOL ACETATE] |  | ≥ 10 | inactive |  | 8 |  | 30 |  | 30 | inactive |  | inactive | inactive | >30 | 
4 | C=C(C)[C@H]1CC/C(C)=C/CC[C@@]2(C)O[C@@H]2CC/C(CO)=C\[C@@H]1O [ASPERDIOL] |  | 8 | inactive |  | 6 |  | >30 |  | 4 | inactive |  | inactive | inactive |  | 
5 | C=C(C)[C@H]1CC/C(C)=C/C/C=C(\C)[C@H](O)CC/C(COC(C)=O)=C\[C@@H]1OC(C)=O | 6 | 8 |  | 6 | 8 | 6 | 30 | Active | 30 |  | 6 |  |  | >30 | 
6 | C=C(C)[C@@H]1C/C=C(/C=O)CC[C@H]2O[C@]2(C)CC/C=C(\C)CC1 [KNIGHTAL] |  | 6 |  | 6 | 8 | 8 | 8 | Active | 16 | inactive | 6 |  |  | 8 | 
7 | C=C(C)[C@H]1CC/C(C)=C/CC[C@@](C)(Cl)[C@H](O)CC/C(COC(C)=O)=C\[C@@H]1OC(C)=O | 6 |  | inactive | 6 | 8 |  | >30 |  | >30 |  |  |  | inactive |  | inactive
8 | C=C(C)[C@H]1CC/C(C)=C/C/C=C(/C)[C@@H](O)CC/C(COC(C)=O)=C\[C@@H]1OC(C)=O | 6 |  | inactive |  | 6 |  | >30 |  | >30 |  |  | inactive | inactive |  | inactive
9 | C=C(C)[C@H]1CC/C(C)=C/CC[C@@]2(C)O[C@@H]2CC/C(COC(C)=O)=C\[C@@H]1OC(C)=O | 6 | ≥ 10 | inactive | 6 | 8 |  | 30 |  | 30 |  |  |  | inactive | >30 | 
10 | C=C(C)[C@@H]1C/C=C(/COC(C)=O)CC[C@H]2O[C@]2(C)CC/C=C(\C)CC1 [KNIGHTOL ACETATE] |  | 6 | inactive | 6 | 6 |  | 8 |  | 30 | inactive |  |  | inactive | 8 | 

— ChEMBL document CHEMBL1154306, “Cembranoid diterpenes from the Caribbean sea whip Eunicea knighti” (2009)
